In ChEMBL document CHEMBL2062470, “Fungal bis-Naphthopyrones as Inhibitors of Botulinum Neurotoxin Serotype A” (ACS Med Chem Lett, 2012):

Columns and labels:
[1] = target: Botulinum neurotoxin type A (Clostridium botulinum (strain Hall / ATCC 3502 / NCTC 13319 / Type A)) (UniProt P0DPI1); assay: Inhibition of Clostridium botulinum Hall BoNT/A protease activity using Ac-SNKTRIDEANQRATKML-NH2 as substrate at 100 uM after 5 mins by RP-HPLC analysis
Procedure, shortened: (§1)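 HPLC-based BoNT/A protease assay; single-point percent inhibition of protease activity at 100 or 20 μM compound.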

[2] = target: Botulinum neurotoxin type A (Clostridium botulinum (strain Hall / ATCC 3502 / NCTC 13319 / Type A)) (UniProt P0DPI1); assay: Inhibition of Clostridium botulinum Hall BoNT/A protease activity using Ac-SNKTRIDEANQRATKML-NH2 as substrate at 20 uM after 5 mins by RP-HPLC analysis; procedure, shortened: as §1
[3] = target: Botulinum neurotoxin type A (Clostridium botulinum (strain Hall / ATCC 3502 / NCTC 13319 / Type A)) (UniProt P0DPI1); assay: Inhibition of Clostridium botulinum Hall BoNT/A-mediated paralysis in CD1 mouse phrenic nerve hemidiaphragm assessed as time required to 50% loss of twitch tension at 20 uM measured upto 5 hrs (reference value: 62 mins)
[4] = target: Botulinum neurotoxin type A (Clostridium botulinum (strain Hall / ATCC 3502 / NCTC 13319 / Type A)) (UniProt P0DPI1); assay: Inhibition of Clostridium botulinum Hall BoNT/A-mediated paralysis in CD1 mouse phrenic nerve hemidiaphragm assessed as time required to 50% loss of twitch tension at 2 uM measured upto 5 hrs (reference value: 62 mins)
[5] = target: Botulinum neurotoxin type A (Clostridium botulinum (strain Hall / ATCC 3502 / NCTC 13319 / Type A), UniProt P0DPI1); assay: Inhibition of Clostridium botulinum Hall BoNT/A protease activity using Ac-SNKTRIDEANQRATKML-NH2 as substrate after 5 mins by RP-HPLC analysis
Sequence of Botulinum neurotoxin type A (P0DPI1 2-448 limits assumed): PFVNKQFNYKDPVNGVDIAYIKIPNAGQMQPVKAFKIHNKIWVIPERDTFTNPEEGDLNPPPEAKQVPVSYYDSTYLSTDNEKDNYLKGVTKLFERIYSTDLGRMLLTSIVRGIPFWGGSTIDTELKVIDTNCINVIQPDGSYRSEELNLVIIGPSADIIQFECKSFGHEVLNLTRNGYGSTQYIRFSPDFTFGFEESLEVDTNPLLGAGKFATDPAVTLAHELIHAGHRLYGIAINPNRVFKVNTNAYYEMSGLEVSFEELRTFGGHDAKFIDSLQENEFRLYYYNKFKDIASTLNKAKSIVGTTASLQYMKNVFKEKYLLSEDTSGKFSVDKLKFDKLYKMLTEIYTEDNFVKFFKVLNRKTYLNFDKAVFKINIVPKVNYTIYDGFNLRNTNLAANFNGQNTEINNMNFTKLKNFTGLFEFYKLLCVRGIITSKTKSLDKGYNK
Procedure, shortened: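 HPLC-based BoNT/A protease assay; percent inhibition measured at nine compound concentrations, with IC50 derived by curve fitting.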

Sequence of Botulinum neurotoxin type A (Clostridium botulinum (strain Hall / ATCC 3502 / NCTC 13319 / Type A)) (P0DPI1 2-448 limits assumed): as above

Compound	inhibition [1]	inhibition [2]	TIME [3]	TIME [4]	IC50 [5]
CCC[C@H]1Cc2cc3c(-c4c(O)cc(O)c5c(O)c6c(cc45)C[C@H](CCC)OC6=O)c(O)cc(O)c3c(O)c2C(=O)O1 (single isomer, unassigned; atropisomer)	80.3%	67%	1.58 h	2.9 h	–
CCC[C@H]1Cc2cc3c(-c4c(O)cc(O)c5c(O)c6c(cc45)C[C@H](CCC)OC6=O)c(O)cc(O)c3c(O)c2C(=O)O1 (single isomer, unassigned; atropisomer) [TALARODERXINE A]	–	–	–	–	10.1 µM
COC(=O)[C@]12Oc3ccc(-c4ccc5c(c4O)C(=O)C4=C(O)C[C@@H](C)[C@H](O)[C@@]4(C(=O)OC)O5)c(O)c3C(=O)C1=C(O)C[C@@H](C)[C@@H]2O [SECALONIC ACID A]	64.5%	39.1%	1.12 h	–	28.6 µM
Cc1cc(O)c2c(c1)C(=O)c1c(c(O)cc(O)c1-c1c(O)cc(O)c3c1C(=O)c1cc(C)cc(O)c1C3=O)C2=O [SKYRIN]	74.3%	40.3%	1.35 h	1.07 h	31.5 µM
CC1CC(=O)c2c(cc3c(-c4c(O)cc(O)c5c(O)c6c(cc45)OC(C)CC6=O)c(O)cc(O)c3c2O)O1 (stereo not drawn) [CEPHALOCHROMIN]	72%	45%	0.983 h	–	29.2 µM
CCC[C@H]1Cc2cc3c(-c4c(O)cc(O)c5c(O)c6c(cc45)C[C@H](CCC)OC6=O)c(O)cc(O)c3c(O)c2C(=O)O1	96%	85%	3.28 h	3.15 h	–
C[C@H]1Oc2cc3c(-c4c(O)cc(O)c5c(O)c6c(cc45)O[C@H](C)[C@@H](C)C6=O)c(O)cc(O)c3c(O)c2C(=O)[C@@H]1C [CHAETOCHROMIN A]	74%	55%	3.13 h	1.73 h	24.6 µM
CCOc1ccc(C(Nc2cccnc2)c2cc(Cl)c3cccnc3c2O)cc1 (racemic)	98%	96.2%	5 h	5 h	2.1 µM
CCC[C@H]1Cc2cc3c(-c4c(O)cc(O)c5c(O)c6c(cc45)C[C@H](CCC)OC6=O)c(O)cc(O)c3c(O)c2C(=O)O1 [TALARODERXINE A]	–	–	–	–	3.7 µM
